Sampled rows, rich in hits. Any-hit rate of the full collection: about 3.1%.
KCNK9 inh – blocks the human KCNK9 two-pore domain potassium channel. Q9NPC2. HEK293 KCNK9, FluxOR thallium flux fluorescence; hits give low values. B-score at 10 µM. 310,000 tested, 1.2% active. AID 488922;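 active means ratio B-score over 3 SD below the library mean, with starting fluorescence within 5 SD of its mean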;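 further: negative B-score means less thallium flux so channel inhibition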
KCNQ1 pot – human KCNQ1 channel potentiation or activation; 310,000 tested, 0.35% active; CHO-K1 KCNQ1, thallium flux FluxOR fluorescence; hits give high values; B-score at 10 µM; AID 2648; P51787;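 active means fluorescence ratio B-score, a plate-corrected score, at least three library SD, with initial intensity B-score within 5 SD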
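assay system = CHO-K1 cells stably expressing KCNQ1 | medium = assay buffer, equal DMSO in all wells | timing = 37 °C overnight plating, 90-min dark dye load, 20-min compound pretreatment | measured by = kinetic FluxOR thallium fluorescence, 10-s 1-Hz baseline, 110-s post-stimulus read | measure = fluorescence change relative to baseline, converted to B score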
hERG rescue – compounds protecting human hERG from proarrhythmic drug block | activation (rescue from dofetilide block), less the hit threshold, % at 10 µM | CHO-hERG, FluxOR thallium flux, dofetilide IC70 present | 310,000 tested, 0.51% active | AID 1511;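 active means activation above the mean of controls blocked by dofetilide plus 5 SD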;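 further: thallium influx through hERG after potassium depolarization seen as dye fluorescence rise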
KCNK3 inh – human KCNK3 channel inhibition, primary screen; O14649; CHO-KCNK3 thallium flux, FluxOR fluorescence; hits give low values; B-score at 10 µM; 340,000 tested, 0.84% active; AID 602410;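 active means B-score under library mean minus 4 SD, starting fluorescence ratio at most library mean plus 5 SD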;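 further: more negative B-score means stronger inhibition of thallium flux through KCNK3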
Target sequence (O14649 whole entry, looked up): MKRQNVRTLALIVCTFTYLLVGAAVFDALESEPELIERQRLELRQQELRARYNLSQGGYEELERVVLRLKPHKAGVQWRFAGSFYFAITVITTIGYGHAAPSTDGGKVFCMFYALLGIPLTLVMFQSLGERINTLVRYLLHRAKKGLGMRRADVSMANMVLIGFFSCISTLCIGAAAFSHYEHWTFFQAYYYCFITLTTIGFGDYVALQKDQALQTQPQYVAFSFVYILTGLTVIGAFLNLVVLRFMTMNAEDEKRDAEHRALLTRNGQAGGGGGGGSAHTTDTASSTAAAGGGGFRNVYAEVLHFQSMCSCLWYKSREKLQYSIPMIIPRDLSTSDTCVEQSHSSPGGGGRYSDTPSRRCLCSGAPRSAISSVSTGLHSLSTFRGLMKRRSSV
KCNQ1 block – blocks the human KCNQ1 potassium channel; B-score at 10 µM; CHO-K1 KCNQ1, FluxOR thallium flux fluorescence; hits give high values; 310,000 tested, 1.3% active; P51787;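 active means compounds whose thallium flux B-score, printed positive for inhibition, exceeds three library SD while starting fluorescence stays within three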;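 further: channel opened by potassium depolarization with thallium stimulus after 20 min compound exposure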
Starred values were filed as active, the others as inactive.

Screening Cc1ccc(NCC(=O)Nc2ccc(Br)cc2)cc1C returned KCNK9 inh inactive, KCNQ1 pot inactive, hERG rescue -5, KCNK3 inh inactive and KCNQ1 block inactive.
Cc1ccccc1OCCNC(=O)/C=C/c1ccccc1 was read as KCNK9 inh inactive, KCNQ1 pot inactive, hERG rescue -16, KCNK3 inh inactive and KCNQ1 block inactive.
Screening CC(=O)NC(C)c1ccc(C(=O)CSc2nnc(C3CC3)n2C2CC2)cc1 (stereo unspecified) returned KCNK3 inh inactive.
Screening CN(C)CCCNS(=O)(=O)c1ccc(NC2CCCCCC2)c([N+](=O)[O-])c1 returned KCNK9 inh inactive, KCNQ1 pot inactive, hERG rescue -14, KCNK3 inh inactive and KCNQ1 block 8*.
COc1ccc2oc(C(=O)OCC(=O)NC3CCCCC3)c(C)c2c1 was read as KCNK9 inh inactive, KCNQ1 pot inactive, hERG rescue -9, KCNK3 inh inactive and KCNQ1 block inactive.
Screening Cc1cccc(C(=O)NC(=S)NNC(=O)c2cccs2)c1 returned KCNK9 inh inactive, KCNQ1 pot 8*, hERG rescue -2, KCNK3 inh inactive and KCNQ1 block inactive.
CC1(C)CN(c2ccsc2C(=O)O)C1=O was read as KCNK9 inh inactive, KCNQ1 pot inactive, hERG rescue -8, KCNK3 inh inactive and KCNQ1 block inactive.
For O=C(NCC(c1cccs1)N1CCOCC1)C1CCN(S(=O)(=O)c2cccc(C(F)(F)F)c2)CC1 (stereo unspecified) the results were KCNK9 inh inactive, KCNQ1 pot 9*, hERG rescue -6, KCNK3 inh inactive and KCNQ1 block inactive.
Screening CCOC(=O)/C(C#N)=C/C=C1/C=CC=CN1C returned KCNK9 inh inactive, KCNQ1 pot inactive, hERG rescue -7, KCNK3 inh inactive and KCNQ1 block inactive.
`CN(N=Nc1cccc([N+](=O)[O-])c1)c1ccccc1` gave KCNK9 inh -6.7*, KCNQ1 pot inactive, hERG rescue -3, KCNK3 inh inactive and KCNQ1 block inactive.
For O=C(O)c1ccc(NC(=S)NC(=O)c2cccc(COc3ccccc3)c2)cc1 the results were KCNK9 inh inactive, KCNQ1 pot inactive, hERG rescue -10, KCNK3 inh inactive and KCNQ1 block 6*.
O=C(Nc1ncc([N+](=O)[O-])s1)c1ccccc1Br was read as KCNK9 inh inactive, KCNQ1 pot inactive, hERG rescue -13, KCNK3 inh inactive and KCNQ1 block 8*.
O=P(Cc1cc(Br)cc(Br)c1OCCO)(c1ccccc1)c1ccccc1 was read as KCNK9 inh -6.7*, KCNQ1 pot inactive, hERG rescue -10, KCNK3 inh inactive and KCNQ1 block inactive.
`COc1cc(S(=O)(=O)Nc2ccc3c(c2)C(=O)N(C)C3=O)ccc1NC(C)=O` gave KCNK3 inh inactive.
Screening O=[N+]([O-])c1ccc(C2CC(c3ccccc3)=Nc3ccccc3S2)cc1 (stereo unspecified) returned KCNK9 inh -7.9*, KCNQ1 pot inactive, hERG rescue -9, KCNK3 inh inactive and KCNQ1 block inactive.
Screening O=C(Nc1nc(-c2cc(F)ccc2F)cs1)C1=NN(c2ccccc2)C(=O)CC1 returned KCNK9 inh inactive, KCNQ1 pot inactive, hERG rescue -12, KCNK3 inh inactive and KCNQ1 block inactive.
`O=c1c2cccnc2n(-c2ccccc2)n1Cc1ccc(Cl)cc1` gave KCNK9 inh inactive, KCNQ1 pot 14*, hERG rescue -8, KCNK3 inh inactive and KCNQ1 block inactive.
For Cc1ccc(NC(=O)CNc2cccc(Br)c2)cc1S(=O)(=O)N1CCOCC1 the results were KCNK3 inh inactive.

Screens as filed in PubChem BioAssay.
